Assay results from ChEMBL document CHEMBL1139854, “Phenalenone-type compounds from Musa acuminata var. "Yangambi km 5" (AAA) and their activity against Mycosphaerella fijiensis” (J Nat Prod, 2007).
Activity calls are given as the source filed them. The calls are words filed in the database; no cut-off is given here.

What was measured:
Format in all cases: functional
[1] = test system: Pseudocercospora fijiensis; experiment: Inhibition of Mycosphaerella fijiensis mycelial growth at 50 to 100 ppm after 15 days
How it was run: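 Colonies (2 ± 1 mg) were taken from conidia grown 4 days on PDA. They were placed 20 per dish on PDA holding 10, 50 or 100 ppm compound added in EtOH (max 3.7%). Colony weight was taken at 7 and 15 days (10 colonies each) against EtOH-only blank medium. Run in quadruplicate and analysed by one-way ANOVA.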

[2] = test system: Pseudocercospora fijiensis; experiment: Growth inhibition of Mycosphaerella fijiensis by microtitre plate photometric assay
How it was run: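 Mycelial fragments came from monosporic PDA subcultures of several strains grown 15-20 days at 27 °C. They were bead-vortexed, filtered at 100 µm, counted and set to 2 × 10⁴–2 × 10⁶ fragments/mL. Cultures ran in Sabouraud broth with final 0, 5, 10, 20, 30, 40, 50 ppm at 27 °C. OD595 was read daily up to 17 days. IC50 is 50% growth inhibition versus compound-free inoculum.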

[3] = test system: Pseudocercospora fijiensis; experiment: Inhibition of Mycosphaerella fijiensis spore germination at 50 to 100 ppm
How it was run: (§1)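 Ascospores were exposed to compound at 10, 50 or 100 ppm for 24 h at 27 °C. Germination and germ-tube length were scored microscopically on 50-150 ascospores. Run in quadruplicate.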

[4] = test system: Pseudocercospora fijiensis; experiment: Inhibition of Mycosphaerella fijiensis mycelial growth
[5] = test system: Pseudocercospora fijiensis; experiment: Inhibition of Mycosphaerella fijiensis spore germination; how it was run: as §1

Compound	Activity [1]	IC50 [2] [ppm]	Activity [3]	Activity [4]	Activity [5]
COC1=Cc2cccc3cccc(c23)C1=O	Active	19.3	Active		
O=C1C(O)=Cc2cccc3cccc1c23	Active	23.4	Active		
O=C1C=Cc2cccc3cccc1c23	Active			Active	Active
COc1ccc(-c2ccc3cccc4c3c2C(=O)C=C4)cc1				Active	
